Screening data (PubChem BioAssay)
Shown are actives, neighbours in structure and some others; about 2.8% of the full set was active somewhere.
HTRA1 inhibitor: HTRA1 (human) protease inhibition. recombinant HTRA1, FP-rhodamine activity-based probe, fluorescence polarization. inhibition, % at 5.96 µM. hit rate 0.5% among 340,000; in the data active means inhibition above about 36%;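 further: 0% = enzyme with DMSO and 100% = wells lacking enzyme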
pPAFAH FP inh: inhibitors of human plasma PAF acetylhydrolase (pPAFAH); Q13093; recombinant pPAFAH, FP-rhodamine probe fluorescence polarization; inhibition, % at 3.39 µM; hit rate 1.5% among 330,000;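 active means inhibition above the mean inhibition across the screen plus 3 SD, cut at about 25% in these data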;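 further: inhibitors block binding of the rhodamine activity-based probe so polarization drops; 0% = enzyme with DMSO and 100% = wells lacking pPAFAH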
Target sequence (Q13093 whole entry, looked up): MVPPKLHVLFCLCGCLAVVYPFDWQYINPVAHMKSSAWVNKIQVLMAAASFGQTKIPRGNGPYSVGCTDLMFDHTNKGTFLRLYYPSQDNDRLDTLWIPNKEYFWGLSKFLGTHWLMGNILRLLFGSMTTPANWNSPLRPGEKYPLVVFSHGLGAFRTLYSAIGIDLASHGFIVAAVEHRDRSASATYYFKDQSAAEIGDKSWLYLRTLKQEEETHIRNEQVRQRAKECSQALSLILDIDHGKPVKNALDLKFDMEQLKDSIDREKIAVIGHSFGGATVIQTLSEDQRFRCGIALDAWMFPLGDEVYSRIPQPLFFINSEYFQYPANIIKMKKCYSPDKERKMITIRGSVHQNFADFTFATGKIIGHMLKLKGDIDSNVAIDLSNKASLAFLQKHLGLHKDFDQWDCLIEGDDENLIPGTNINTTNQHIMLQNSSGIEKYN
PAFAH2 inh: inhibitors of human PAFAH2; recombinant PAFAH2, FP-rhodamine activity probe, fluorescence polarization; hit rate 0.99% among 340,000; inhibition, % at 3.39 µM;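 active means inhibition above the mean over all tested compounds plus 3 SD, cut at about 30% in these data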;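 further: inhibitors block probe labeling of enzyme so polarization drops; 0% = enzyme with DMSO and 100% = wells lacking PAFAH2 protein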
PAFAH1B3 inh: PAFAH1B3 (human) inhibition; hit rate 0.28% among 340,000; recombinant PAFAH1B3, FP-rhodamine probe, fluorescence polarization; inhibition, % at 3.39 µM; AID 492972; Q15102;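 active means inhibition above the screen-wide average of all tested compounds plus 3 SD, cut at about 25% in these data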;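 further: 0% = enzyme with DMSO only and 100% = wells lacking PAFAH1B3 protein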
Target sequence (Q15102 whole entry, looked up): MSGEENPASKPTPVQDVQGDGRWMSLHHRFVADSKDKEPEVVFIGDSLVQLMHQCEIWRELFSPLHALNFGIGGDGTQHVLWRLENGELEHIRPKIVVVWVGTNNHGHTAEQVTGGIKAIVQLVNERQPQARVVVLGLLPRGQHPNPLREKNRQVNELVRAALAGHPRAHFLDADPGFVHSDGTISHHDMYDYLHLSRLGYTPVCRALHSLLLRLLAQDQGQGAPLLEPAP
PAFAH1B2 inh: inhibitors of human PAFAH1B2 | recombinant PAFAH1B2, FP-rhodamine activity probe, fluorescence polarization | hit rate 1.2% among 340,000 | P68402 | inhibition, % at 3.39 µM;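 active means inhibition above the mean of all tested compounds plus 3 SD, cut at about 24% in these data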;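 further: 0% = enzyme with DMSO and 100% = wells lacking PAFAH1B2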
mABHD4 FP: inhibitors of mouse ABHD4; inhibition, % at 8.92 µM; Q8VD66; hit rate 0.54% among 370,000; purified mABHD4, FP-Rh probe fluorescence polarization;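 active means inhibition exceeding the mean over every tested compound plus 3 SD, cut at about 30% in these data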;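 further: 0% = plate median of compound wells and 100% = S159A mutant with DMSO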
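Test system: mouse ABHD4 enzyme, wild type. Reagent: FP-Rh fluorescent activity-based probe, added after compound pre-incubation. Timing: pre-incubation 45 min, probe exposure 60 min, at 25 °C. Technique: FP readout, ex 525 nm / em 598 nm. Benchmarks: high control S159A mutant with DMSO, low control median of compound wells.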
The depositor's hits bear a star; nt = not tested or not shown; + = active, no number.

SMILES | HTRA1 inhibitor | pPAFAH FP inh | PAFAH2 inh | PAFAH1B3 inh | PAFAH1B2 inh | mABHD4 FP
Cn1c(NCCO)nc2c1c(=O)n(Cc1cccc(Cl)c1)c(=O)n2C | 4 | 1 | 3 | 4 | 10 | 5
Cc1ccc(C(c2nnnn2Cc2ccccc2)N2CCN(Cc3ccccc3)CC2)cc1 (stereo not drawn) | -26 | -2 | 0 | 1 | 31* | 2
CCOC(=O)[C@]12CCCC=C1N(CCCOC)C(=O)[C@@H]2CC(=O)NCc1ccc(C)o1 | nt | nt | nt | nt | nt | -5
O=C(COC(=O)c1ccc(S(=O)(=O)N2CCCCC2)cc1)Nc1ccccc1 | -8 | 6 | 1 | 1 | 1 | 3
COc1ccc(-c2[nH]c(-c3ccc(SC)cc3)nc2SCC(=O)Nc2nccs2)cc1 | 3 | 7 | -21 | 25 | 27* | 10
COc1ccc(S[C@]2(C(=O)N3CCN(c4ncccn4)CC3)CC(=O)N(c3ccc4ccccc4c3)[C@@H]2c2ccc(OC)cc2)cc1 | nt | nt | nt | nt | nt | 2
COC(=O)C1CN(Cc2ccccc2)CCS(=O)(=O)N1Cc1ccc(OC)cc1 (stereo not drawn) | nt | nt | nt | nt | nt | -2
COc1ccc(OC)c(NC(=O)CN2CCC(C(=O)c3ccc(C)cc3)CC2)c1 | -36 | 29* | -7 | 7 | 0 | -7
Cc1[nH]n(C(N)=S)c(=O)c1N=Nc1ccc([N+](=O)[O-])cc1Cl | 10 | nt | 27 | 6 | 0 | 12
Nc1ccc(N)c(C(=O)O)c1 | 54* | 34* | 66* | 69* | 47* | nt
CC(=O)N1C[C@@H](c2c[nH]c3ccccc23)C=C[C@H]1C(=O)NS(=O)(=O)c1ccc(C)cc1 | nt | nt | nt | nt | nt | 8
C=CCn1c(COc2ccc(Cl)cc2)nnc1SCC(=O)c1ccccc1 | nt | nt | nt | nt | nt | -7
COc1cccc(C(=O)Nc2ccc3nc(N4CCN(c5ncccn5)CC4)cc(C)c3c2)c1OC | nt | 82* | nt | nt | nt | nt
CNC(=O)c1cc(C(=O)c2ccccc2Br)c[nH]1 | 2 | 0 | 15 | 11 | 7 | 7
O=S(=O)(c1ccc(F)cc1)N1CCN(CCc2ccccc2)CC1 | 6 | -7 | -4 | -1 | 5 | -2
CC(Oc1ccc2c(-c3ccccc3)cc(=O)oc2c1)C(=O)N[C@H](Cc1c[nH]c2ccccc12)C(=O)O (stereo partly drawn) | 0 | 9 | 15 | 10 | 76* | -2
COc1cc(/C=C2\SC(=O)N(Cc3ccc(Cl)cc3)C2=O)cc([N+](=O)[O-])c1O | 10 | nt | 49* | 19 | 39* | 22
COc1ccc(S[C@]2(C(=O)N3CCN(c4ncccn4)CC3)CC(=O)N(C(=O)C3CC3)[C@@H]2c2ccc(OC)cc2)cc1 | nt | nt | nt | nt | nt | 1
O=C(Nc1ccccc1C(F)(F)F)c1cc(S(=O)(=O)N2CCC3(CC2)OCCO3)ccc1F | -9 | 7 | 6 | 0 | 24* | 1
COC(=O)[C@]12C[C@H](CC(=O)NCc3cccc(C(F)(F)F)c3)C(=O)N(Cc3cccc4ccccc34)C1=C[C@H](C(C)C)O[C@@H]2C1CC1 | nt | nt | nt | nt | nt | -12
c1ccc(-c2ccc(CNc3nc(-c4ccccn4)nnc3-c3ccccc3)cc2)cc1 | nt | nt | nt | nt | nt | 6
O=C1NC(=O)/C(=C/c2ccccc2Oc2ccc(Cl)cc2)S1 | -12 | 14 | 0 | 0 | 28* | -4
CCOC(=O)C(Cc1ccccc1)P(=O)(OCC)OCC (stereo not drawn) | nt | nt | nt | nt | nt | 8
Oc1cccc(Nc2nc(O)c(/C=C3\C=Nc4ccccc43)s2)c1 | -31 | 28* | -21 | -249 | 15 | -86
COc1cc(C(c2c(C)[nH][nH]c2=O)c2c(C)[nH][nH]c2=O)ccc1OCc1ccc([N+](=O)[O-])cc1 | -1 | 11 | 1 | 8 | 26* | 4
SMILES | HTRA1 inhibitor | pPAFAH FP inh | PAFAH2 inh | PAFAH1B3 inh | PAFAH1B2 inh | mABHD4 FP
CN(C1=C(NC(=O)c2ccccc2)C(=O)c2ccccc2C1=O)C1CCS(=O)(=O)C1 (stereo not drawn) | 11 | 14 | 38* | 51* | 17 | 10
O=C(NCCc1ccc(Cl)cc1)C1CCC(=O)N1Cc1ccc(F)cc1 (stereo not drawn) | 0 | -1 | 10 | 1 | 28* | -3
COC(=O)C1CN(Cc2cn(Cc3ccc(C)cc3)nn2)CCS(=O)(=O)N1Cc1ccccc1 (stereo not drawn) | nt | nt | nt | nt | nt | 2
C=CCNc1nc(C(=O)OCC(=O)NCc2cccc(Cl)c2)cs1 | -13 | 25* | 29 | 4 | 2 | 4
Cc1cc(Br)ccc1OCC(=O)NNC(=O)C(=O)Nc1ccccc1 | 0 | 9 | 11 | 2 | 27* | -2
COCCNC(=S)N(C)[C@H]1C[C@H]2c3[nH]c4c(-c5ccc6c(c5)OCO6)cccc4c3CCN2C[C@H]1[C@H](C)O | nt | nt | nt | nt | nt | 8
O=C1/C(=C\c2ccc(O)cc2)SC(=S)N1c1cccnc1 | -10 | -9 | -7 | -2 | -1 | -7
Cc1ccc(S(=O)(=O)NNC(=O)c2cnn(-c3ccccc3)c2-n2cccc2)cc1 | 0 | 5 | 9 | 2 | 28* | -4
Cc1ccc(S(=O)(=O)N2CCOCC2)cc1NC(=O)COC(=O)CNC(=O)c1ccc(Oc2ccccc2)cc1 | -7 | 28* | 4 | 4 | -2 | -7
Cc1ccc(CS(=O)Cc2ccc(C(=O)N3CCN(c4cccc(C)c4C)CC3)o2)cc1 (stereo not drawn) | -16 | nt | nt | nt | nt | -5
COC(=O)C1CN(Cc2ccccc2)CCS(=O)(=O)N1Cc1ccc(F)cc1 (stereo not drawn) | nt | nt | nt | nt | nt | 3
Cc1cc(N2CCCN(C)CC2)n2nc(C)nc2n1 | nt | nt | nt | nt | nt | 5
O=[N+]([O-])c1ccc(S(=O)(=O)Nc2nc(-c3ccccc3)cs2)cc1 | -7 | 9 | 16 | -2 | 1 | 13
CN1[C@H](Cc2ccccc2)COc2cc(N3CCSCC3)ccc2S1(=O)=O | nt | nt | nt | nt | nt | 1
O=C1OC(c2ccccc2)=N/C1=C/c1cccc(OC(=O)c2cccs2)c1 | 4 | 0 | -5 | 2 | 66* | 0
C[C@H]1[C@@H](NC(=O)C2CCCCC2)CC[C@@]23CCCN2C(=O)CCC[C@@H]13 | nt | nt | nt | nt | nt | 0
CC(C)c1ccc(NS(=O)(=O)c2ccc(-n3cccn3)cc2)cc1 | -41 | 25* | -10 | 1 | -6 | -11
Cc1ccc(CNC(=O)CCSCc2cccc(F)c2)cc1 | -5 | 17 | 0 | 8 | 25* | -6
CCN(CC)c1ccc2c(-c3ccc(S(=O)(=O)O)cc3S(=O)(=O)[O-])c3ccc(=[N+](CC)CC)cc-3oc2c1 | nt | 173* | + | + | 174* | nt
CC(C)CN(CC(C)C)C(=O)c1cn(C(C)c2ccccc2)nn1 (stereo not drawn) | nt | nt | nt | nt | nt | 0
Cc1ccc(C)n1C(CC(=O)O)c1ccc(C#N)cc1 (stereo not drawn) | nt | 25* | nt | nt | nt | 28
O=C(CSCc1ccco1)c1ccc(Cl)s1 | nt | 25* | nt | nt | nt | nt
CCN(Cc1ccccc1)c1ccc(/C=N/NS(=O)(=O)c2cccc([N+](=O)[O-])c2)cc1 | -11 | 4 | 5 | -4 | 45* | -14
